To fix the notation:
B1: tRNA (parent)
chain: GUUCCGUUGGCGUAAUGGUAACGCGUCUCCCUCCUAAGGAGAAGACUGCGGGUUCGAGUCCCGUACGGAACG

The source of these data is the RNAGym collection of RNA variant scans (doi:10.1126/science.aae0568).

Fewer inactive variants are shown than the library holds.

In this data set the parent is B1. Nature of the data set: yeast fitness relative to wild type (ratio to wild type); higher = fitter; tRNA-Arg(CCU), competitive growth, 37 C, YPD. In outline:
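The tRNA-Arg(CCU) gene variants were made by chemical synthesis with a 3% per-site mutation rate at 69 sites and inserted at the native genomic locus of Saccharomyces cerevisiae. After pooling, the strains were competed in YPD at 37°C for 24 hours in six parallel replicates. Gene amplicons from the start population and each end population were read by 100-nucleotide paired-end sequencing, and Darwinian fitness relative to wild type was taken from genotype frequency changes. Genotypes needed ≥ 100 starting reads, and estimates < 0.5 were set to 0.5.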
On to C30G G44C G51C, for which the yeast fitness amounted to 0.549.

As for C4U U8G A15U C62U, the yeast fitness is no more than 0.5. A69U A70C: the yeast fitness came to 1.04. As for G12C C33U G50C A70U, the figure is 0.509; as for C29G U53A, 0.523; as for C27U G41C, 0.898. On to G41C C62A G68C, for which the yeast fitness was no more than 0.5.

A15G C30U C33A G41C C46U G48C: the yeast fitness came out at 0.551. In the case of C31G G50C it was 0.738; in that of U7A C11U A36U C62U C66U, no more than 0.5. As for U16A A20U C46A, the figure is no more than 0.5; as for U8C G9A U59A A70G, no more than 0.5; as for G23C C27G A45G G52A C66A, 0.634. Take C22G C24G A45C U47C G63C: the yeast fitness was no more than 0.5.

As for U8G G52A, the yeast fitness was found to be 0.512. As for C4G A20G A70C, the figure is 0.758; as for C11U G51A C61G, no more than 0.5; as for G10C G12U C33U U35G, no more than 0.5.

On to G10C U13A A14G A20G C22A C24G U32G, for which the yeast fitness is no more than 0.5. In the case of U28A U59C, the yeast fitness was 0.647. For A20U C46U C60A, the yeast fitness came out at 0.566. As for U19G A65G A70C, the figure is 0.733; as for G25A C29U A45U, 0.69; as for A20C A40U A43U A70U, no more than 0.5.

Take G6A C24G U35A G48C A69G: the yeast fitness is 0.574. In the case of G44A A45C C49G it was 0.983; in that of G9C A14U A45U C49G C55G G67C, no more than 0.5. In the case of U3A A21G C46A it was 0.695; in that of G38C A40U, 0.639. As for C24U A43G A69U, the figure is 0.819.

In the case of C4U G10C A15G A20U A21G C33U U47C A57C, the yeast fitness is no more than 0.5. In the case of U26C A70C it was 0.797; in that of U2C G18A, 0.806. In the case of C4G C11A U28G U47G C49G U53G C55G it was no more than 0.5; in that of C34U A45C G52A A65G, 0.688; in that of U28C U32C C34U A45U A70U, 0.584. In the case of U19C U26A C46U it was 0.901. As for C46U G56C, the yeast fitness was 0.698. In the case of C22U G63C it was 0.67. In the case of C27A C33U G44C A45U G50C G67A, the yeast fitness was no more than 0.5. As for G10A C29A A45U, the figure is no more than 0.5; as for G9A A42C C55G, no more than 0.5. In the case of G9C C31G U32G it was no more than 0.5; in that of C5U C11U C46U, 0.752. As for C5G U13C A21C G67A, the figure is no more than 0.5.

On to G6A C22U C33U A36U A43C C60U C61G A70G, for which the yeast fitness is no more than 0.5. Consider C27A G41A U47A A69U, for which the yeast fitness is no more than 0.5. As for U7G A15G A21C, the figure is no more than 0.5; as for A20U A37C C46G, 0.528.

Consider U3A A20G A36C G51C, for which the yeast fitness was no more than 0.5. With G6A G23C, the yeast fitness turned out to be 0.643.

Regarding C34U C46G A70U, the yeast fitness is 0.601.

A15U U26C: the yeast fitness was determined as 0.81. In the case of U3G C46U C49U it was 0.698; in that of C27U A45C C55G G58C, no more than 0.5. In the case of C4A G44C it was 0.742; in that of G25A G63A, 0.949. As for G12C U19G G25A U59A U64A, the figure is 0.623. Regarding G6A A36U, the yeast fitness stood at 0.604. As for U3A A40C, the figure is 0.635; as for U8A U13A A14C U16C G67A, no more than 0.5. Regarding C55G A65C, the yeast fitness came out at 0.529. As for G9A C61G, the figure is 0.705; as for U3G C5G U19C U47A C55A G68A, no more than 0.5; as for G9C G23A A40C C55G A65G, no more than 0.5. As for G9C U16C C30U U32G, the figure is no more than 0.5; as for C22U G63C G68U, no more than 0.5. In the case of U7C C31G it was 0.81; in that of G18A C22A A37C G48A, no more than 0.5; in that of G6A A14C A20G A42U G56A G63C, no more than 0.5.

With U8C C22A U47A, the yeast fitness is no more than 0.5. As for C11G C22G A37G C60A A70G, the figure is no more than 0.5; as for U28A A40C C66U, 0.658. As for C5U C29G C33U, the figure is no more than 0.5; as for C34A, 0.71; as for C4A C62G C66U, no more than 0.5. Consider C5U C24G A42C U53G, for which the yeast fitness is no more than 0.5.

Turning to U13C U32C, the yeast fitness stood at 0.88. U2A U13A C29U U35A C60U: the yeast fitness was no more than 0.5.

On to A14G G18C A21U C29G C66U, for which the yeast fitness was no more than 0.5.

Consider C22G G50A U59C, for which the yeast fitness was no more than 0.5. Take G50U G67A: the yeast fitness was determined as 0.821. As for G23C G39C G67A, the figure is no more than 0.5. In the case of U13A U28C G58C A69U it was 0.7; in that of C11U A65U, 0.923. In the case of G9C G10A G12C C22U A45U it was no more than 0.5; in that of C5U C34G A45U, 0.534. Take U3A A36G A70C: the yeast fitness is 0.991.

As to C5U C30A A65C, the yeast fitness is 0.703. As for C4G G9A G10C C29A G50U U59G, the figure is 0.599. In the case of U3A C49U A65G it was 0.711. In the case of U19A C60A, the yeast fitness came out at 0.623.

On to G9A G25C U26A C30U, for which the yeast fitness is no more than 0.5. For U47C C55U, the yeast fitness was 0.796. As for C34A C49U, the figure is 0.826. As for G10C C46G, the figure is 0.708.

For the variant A14C A37U, the yeast fitness is 0.655.

Take U8A A14G A20U G63C C66G: the yeast fitness was no more than 0.5. In the case of G10A C49G it was 0.668; in that of U26G U59G, 0.704. On to G18C G39C, for which the yeast fitness came to 0.683. For the variant U2C C24G C34U C49A, the yeast fitness is no more than 0.5. As for C4G C11U U19A U32A A37U U64C, the figure is no more than 0.5; as for G18A C22A C46G U53A C61G A70C, 0.583; as for C5A A45U A69U, 0.801.

Regarding U26G G56A G68U A69U, the yeast fitness was no more than 0.5. On to G12A G44C G67A, for which the yeast fitness turned out to be 0.513. In the case of G12A G50C C66U it was no more than 0.5; in that of U8C A20C G56A C61U, 0.532; in that of U8C G10A C29G G56C, no more than 0.5. In the case of C22A A43U G68A it was no more than 0.5; in that of G6C U32A A37U, 0.583; in that of U28G G50C, 0.637. In the case of A15G G17A U26C C61U G67A it was no more than 0.5; in that of U3A U19C C22G C31G A69C, no more than 0.5; in that of C4A G9C C31A G41A, 0.773. Take C27U C33G A43G U53C A57G C61U C62U A70G: the yeast fitness is no more than 0.5. As for U28A C66U G68A, the figure is no more than 0.5.

Regarding C4A C29G A36U U53C, the yeast fitness was no more than 0.5. In the case of C22U G51C G67A it was 0.604. In the case of C30A C34A A43C C62U it was no more than 0.5; in that of A36G A45C, 1.01. In the case of A36G A45G it was 0.944; in that of A20U C34A G58A, no more than 0.5.

Regarding U26A C66A A69C, the yeast fitness was no more than 0.5.

Regarding G41C U59C, the yeast fitness worked out at 0.933.

With U2C A45C C49U, the yeast fitness turned out to be 0.698. Regarding U3A C24G C31U C62A, the yeast fitness was no more than 0.5. In the case of A20C C27U U59G it was 0.582; in that of U2A C5G U8A C24U C61G C66U A69U, no more than 0.5; in that of G12C C24G C30A A43C C60U C62A, no more than 0.5. As for G38A C66U, the figure is 0.909; as for A37C U54C, 0.799; as for C24A G39C, 0.705.

On to C27G C33G C55A, for which the yeast fitness was no more than 0.5. As for C29G C55G A57G, the figure is 0.593; as for U8A A43U A70G, 0.532. As for C4G A20U, the yeast fitness amounted to 0.659. As for U2G C11U, the figure is 0.824; as for G18A G52C G67U A69U, no more than 0.5; as for U2C C62U, 0.882. As for A15U A21C C49A, the figure is no more than 0.5.

With G9A C31A C33A, the yeast fitness is no more than 0.5.

Take U7C G12A G41A A42C G50C A70G: the yeast fitness is 0.53. As for U16A A45C G63C U64C, the figure is no more than 0.5; as for A15G U32A G38A G52A C66U, no more than 0.5; as for A20C C22U U26C C46G C49U A69C, no more than 0.5. As for C4A G12A A42G, the figure is no more than 0.5. In the case of C27A G51C it was 0.704. For the variant A42U G44C A45U C49G, the yeast fitness is no more than 0.5. As for C5A C27U G39C C49U C55U, the yeast fitness was no more than 0.5. As for U19C A20U A43U, the figure is 0.66; as for C30G A45U C60G C62U C66G, no more than 0.5. As for U16G U26G A36G, the figure is 0.58. As for A40G A57G, the figure is 0.969; as for C5G G18C C62A, no more than 0.5; as for G17C G18C G51A, no more than 0.5. For G9A C11G C24G U32A, the yeast fitness is no more than 0.5. As to G41C A42G, the yeast fitness came out at 0.804. For G48A C55A G58C, the yeast fitness turned out to be 0.516. In the case of A20C A45U A65G it was 0.58; in that of U2C A21G C33G A69C, 0.57. Regarding G6C G25A C27G A57U, the yeast fitness is no more than 0.5. In the case of A14U C31A C61A it was no more than 0.5; in that of C24A C34U A40C G68C, no more than 0.5.

For the variant U7C U47G G68U, the yeast fitness is no more than 0.5. In the case of A45U G48A it was 0.824.
